Series [1] has as its system Staphylococcus aureus. Put plainly: Antibacterial activity against methicillin resistant Staphylococcus aureus MRSA 1094. It is filed as functional.
For series [2], the system named is DNA gyrase (Bacillus subtilis). The series is described as follows: Inhibition of Bacillus subtilis gyrase activity.
Series [3] concerns the target DNA polymerase III PolC-type (Bacillus subtilis (strain 168), UniProt P13267). Put plainly: Binding affinity to Bacillus subtilis DNA polymerase3C. A digest of the protocol: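 Homogeneous recombinant B. subtilis pol IIIC was assayed in 96-well format on activated calf thymus DNA. Apparent Ki values were determined in a truncated assay lacking the competitor dGTP.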

In series [4] the test system is Enterococcus faecium. Put plainly: Antibacterial activity against Enterococcus faecium 19434. It is filed as functional.
A further series concerns Mus musculus. Put plainly: Effect on survival of mice after ip infection with Staphylococcus aureus Smith. Format: functional. The method in brief: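 Male Swiss-Webster mice (20–24 g) were given 10⁸ CFU of log-phase S. aureus Smith ip, grown in LB at 37 °C and washed in cold broth. A single iv tail-vein dose was given in DCP vehicle (10% DMA, 10% Cremophor EL in PBS, pH 9.5; 5 mL/kg) 15 min post-infection. Survival was scored at 72 h and ED50 derived.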

In series [5] the test system is Enterococcus faecium. The series is described as follows: Antibacterial activity against Vancomycin resistant Enterococcus faecium VRE 700802. Format: functional.
The subject of a further series is Enterococcus faecalis. Put plainly: Antibacterial activity against Enterococcus faecalis 29212. Format: functional.
For a further series, the system named is Escherichia coli. Put plainly: Antibacterial activity against Escherichia coli J53. It is filed as functional.
Series [6] deals with Staphylococcus aureus. The series is described as follows: Antibacterial activity against Staphylococcus aureus 25293. It is filed as functional.
The nature of series [7]: Plasma concentration after 6 hrs in mice administered with 100 mg/kg, iv. Format: ADME, organism-based. Set-up: dose 100 mg/kg, route intravenous. The settings on record: Swiss Webster, mouse. A digest of the protocol:
(§1)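 Male Swiss-Webster mice (20–24 g) got a single 100 mg/kg iv tail-vein bolus at 5 mL/kg in DCP vehicle (10% N,N-dimethylacetamide, 10% Cremophor EL in PBS, pH 9.5). Blood was taken from groups of 3 at various times. Plasma was quantified by C18 HPLC with MeCN:H₂O:NEt₃:AcOH (25:74.7:0.2:0.1), 1 mL/min, detection at 282 nm, against a spiked-plasma standard curve linear over 1–40 μg/mL.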

Series [8] concerns the target DNA topoisomerase IV (Bacillus subtilis). Put plainly: Inhibition of Bacillus subtilis topoisomerase IV activity.
Series [9] is described as follows: Cmax in mice at 100 mg/kg, iv. Set-up: dose 100 mg/kg, route intravenous. Format: ADME, organism-based. The note with it: Swiss Webster, mouse, in vivo. The method in brief: as §1
Series [10] in a line: Tmax in mice at 100 mg/kg, iv. The note with it: Swiss Webster, mouse, in vivo. Format: ADME, organism-based. Set-up: dose 100 mg/kg, route intravenous. The method in brief:
as §1

The next series relates to Bacillus subtilis. Put plainly: Antibacterial activity against Bacillus subtilis BD54. Format: functional.
For series [11], the system named is Staphylococcus aureus. Put plainly: Antibacterial activity against Staphylococcus aureus smith. Format: functional.

The structures appear in SMILES notation. Values after ≈ are worked out from the molar mass of the structure shown. Where only a bound is given, the exact number is not on record here.

Chain of DNA polymerase III PolC-type (P13267 whole entry, the tested form may be a part): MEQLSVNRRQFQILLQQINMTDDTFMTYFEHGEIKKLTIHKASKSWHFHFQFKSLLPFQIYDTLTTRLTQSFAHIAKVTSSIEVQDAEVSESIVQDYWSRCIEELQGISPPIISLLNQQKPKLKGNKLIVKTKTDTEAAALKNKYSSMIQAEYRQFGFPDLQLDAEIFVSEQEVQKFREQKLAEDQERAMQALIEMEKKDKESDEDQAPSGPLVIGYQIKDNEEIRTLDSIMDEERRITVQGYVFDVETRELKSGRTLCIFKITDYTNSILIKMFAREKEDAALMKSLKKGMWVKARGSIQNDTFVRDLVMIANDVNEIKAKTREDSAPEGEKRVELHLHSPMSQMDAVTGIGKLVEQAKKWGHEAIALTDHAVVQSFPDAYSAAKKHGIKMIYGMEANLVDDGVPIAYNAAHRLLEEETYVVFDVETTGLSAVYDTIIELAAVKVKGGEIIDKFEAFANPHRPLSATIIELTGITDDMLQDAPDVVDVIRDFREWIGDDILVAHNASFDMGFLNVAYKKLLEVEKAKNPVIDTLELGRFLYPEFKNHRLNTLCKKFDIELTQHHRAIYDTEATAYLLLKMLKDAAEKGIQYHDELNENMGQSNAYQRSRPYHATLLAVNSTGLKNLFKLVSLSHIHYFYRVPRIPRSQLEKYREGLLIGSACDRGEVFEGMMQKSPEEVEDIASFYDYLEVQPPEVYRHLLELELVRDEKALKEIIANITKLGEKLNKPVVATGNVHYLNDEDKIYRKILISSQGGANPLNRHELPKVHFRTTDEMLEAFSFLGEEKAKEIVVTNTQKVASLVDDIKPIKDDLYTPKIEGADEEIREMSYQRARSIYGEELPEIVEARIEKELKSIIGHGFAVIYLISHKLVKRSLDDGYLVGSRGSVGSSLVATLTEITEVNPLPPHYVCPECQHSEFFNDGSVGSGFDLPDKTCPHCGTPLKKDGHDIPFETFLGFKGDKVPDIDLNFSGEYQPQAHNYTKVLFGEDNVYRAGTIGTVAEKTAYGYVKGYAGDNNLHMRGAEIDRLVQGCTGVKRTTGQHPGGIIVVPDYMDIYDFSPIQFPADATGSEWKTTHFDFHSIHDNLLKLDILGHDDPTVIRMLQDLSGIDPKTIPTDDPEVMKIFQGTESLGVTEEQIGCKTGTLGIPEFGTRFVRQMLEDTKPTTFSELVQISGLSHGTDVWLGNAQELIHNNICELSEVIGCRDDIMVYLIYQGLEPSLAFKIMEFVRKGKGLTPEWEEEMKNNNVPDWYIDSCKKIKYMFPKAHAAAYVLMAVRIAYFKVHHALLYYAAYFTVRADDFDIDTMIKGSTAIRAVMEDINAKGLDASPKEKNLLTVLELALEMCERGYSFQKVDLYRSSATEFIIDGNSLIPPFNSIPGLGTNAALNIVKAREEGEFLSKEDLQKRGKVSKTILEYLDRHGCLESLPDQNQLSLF

Consider `CCc1cc(Nc2cc(=O)n(CCCCN3CCN(c4c(F)cc5c(=O)c(C(=O)O)cn(C6CC6)c5c4F)C[C@H]3C)c(=O)[nH]2)ccc1C`, for which the MIC in the series with Staphylococcus aureus [1] was determined as 1.25 µg/mL (≈ 1.89 µM); with Enterococcus faecium [4], 2.5 µg/mL (≈ 3.77 µM); against Enterococcus faecium [5], 1.25 µg/mL (≈ 1.89 µM); with Enterococcus faecalis, 1.25 µg/mL (≈ 1.89 µM); in the series on Escherichia coli, 5 µg/mL (≈ 7.54 µM). Besides, the IC50 in series [2] was 11.7 µg/mL (≈ 17.7 µM). Further, the Ki in series [3] (read-out: Ki) amounted to 7 nM. Also, the 50% effect level with Mus musculus (ED50) was put at a dose of 20 mg/kg.
In series [2], `CCc1cc(Nc2cc(=O)n(CCCCN3CCN(c4c(F)cc5c(=O)c(C(=O)O)cn(C6CC6)c5c4F)C[C@@H]3C)c(=O)[nH]2)ccc1C` displayed an IC50 of 9.2 µg/mL (≈ 13.9 µM). Also, the Ki in series [3] (read-out: Ki) worked out at 4 nM. The MIC worked out at 1.25 µg/mL (≈ 1.89 µM) in the series with Enterococcus faecium [4]; 0.625 µg/mL (≈ 0.943 µM) in the series with Staphylococcus aureus [6]; 0.625 µg/mL (≈ 0.943 µM) with Enterococcus faecium [5]; 1.25 µg/mL (≈ 1.89 µM) with Enterococcus faecalis; 20 µg/mL (≈ 30.2 µM) against Escherichia coli. Moreover, the ED50 in the series on Mus musculus turned out to be 15 mg/kg.
In the case of `CCc1cc(Nc2cc(=O)n(CCCCN3CCN(c4cc5c(cc4F)c(=O)c(C(=O)O)cn5C4CC4)CC3)c(=O)[nH]2)ccc1C`, the concentration at 6 h in [7] turned out to be 0.62 µg/mL. In addition, the MIC was 2.5 µg/mL (≈ 3.96 µM) against Staphylococcus aureus [1]; 1.25 µg/mL (≈ 1.98 µM) in the series on Enterococcus faecium [4]; 0.41 µg/mL (≈ 0.65 µM) in the series with Mus musculus; 0.625 µg/mL (≈ 0.991 µM) against Enterococcus faecium [5]; 0.625 µg/mL (≈ 0.991 µM) in the series with Enterococcus faecalis; over 40 µg/mL with Escherichia coli. In addition, the IC50 was 28.4 µg/mL (≈ 45 µM) in [2] and 22.9 µg/mL (≈ 36.3 µM) in series [8]. In [9], this molecule returned a Cmax of 213 µg/mL. Further, the Tmax in [10] is 5 min.
`C[C@@H]1CN(c2c(F)c(N)c3c(=O)c(C(=O)O)cn(C4CC4)c3c2F)C[C@H](C)N1` [SPARFLOXACIN]: the MIC in the series with Staphylococcus aureus [1] was 10 µg/mL (≈ 25.5 µM); against Enterococcus faecium [4] it was 1.25 µg/mL (≈ 3.19 µM); with Bacillus subtilis it was under 0.078 µg/mL; against Staphylococcus aureus [6] it was under 0.078 µg/mL; against Enterococcus faecium [5], 80 µg/mL (≈ 204 µM); against Enterococcus faecalis, 5 µg/mL (≈ 12.7 µM). Besides, the MIC in the series on Escherichia coli and against Staphylococcus aureus [11] was under 0.078 µg/mL throughout. Besides, the IC50 in series [2] is 0.4 µg/mL (≈ 1.02 µM). For the same molecule, the inhibitory constant (Ki) result in [3] was “Not Active”.

The term MIC denotes the smallest concentration in the dilution series that meets the test's criterion for growth inhibition. Low readings indicate inhibition by little substance, high ones a need for much substance. The IC50 is the midpoint of a concentration-inhibition curve. Low values mean higher potency, high ones lower potency. One may read the Ki as a measure of affinity in units of concentration, obtained from inhibition or displacement. Broadly, the ED50 is the dose that gives a 50% effect, or the effect in half of the subjects. Low values mean an effect at a small dose, high ones a need for a large dose. For orientation: Cmax means the peak of the concentration-time curve. As usually defined, the Tmax is the time from dosing to the highest level.

The record behind these values is ChEMBL document CHEMBL1138117, “Hybrid antibacterials. DNA polymerase-topoisomerase inhibitors” (J Med Chem, 2006).
